PDI turbidity: PDI (human) enzyme inhibition; PDI insulin aggregation turbidity, A650, 90 min; inhibition, % at 10 µM; 0.052% of 350,000 active;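 active = mean inhibition across replicates of 30% or more, whatever share of single replicates reach that level; inconclusive = mean inhibition below 30% while every single replicate reaches 30%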
Target sequence (P07237 whole entry, looked up): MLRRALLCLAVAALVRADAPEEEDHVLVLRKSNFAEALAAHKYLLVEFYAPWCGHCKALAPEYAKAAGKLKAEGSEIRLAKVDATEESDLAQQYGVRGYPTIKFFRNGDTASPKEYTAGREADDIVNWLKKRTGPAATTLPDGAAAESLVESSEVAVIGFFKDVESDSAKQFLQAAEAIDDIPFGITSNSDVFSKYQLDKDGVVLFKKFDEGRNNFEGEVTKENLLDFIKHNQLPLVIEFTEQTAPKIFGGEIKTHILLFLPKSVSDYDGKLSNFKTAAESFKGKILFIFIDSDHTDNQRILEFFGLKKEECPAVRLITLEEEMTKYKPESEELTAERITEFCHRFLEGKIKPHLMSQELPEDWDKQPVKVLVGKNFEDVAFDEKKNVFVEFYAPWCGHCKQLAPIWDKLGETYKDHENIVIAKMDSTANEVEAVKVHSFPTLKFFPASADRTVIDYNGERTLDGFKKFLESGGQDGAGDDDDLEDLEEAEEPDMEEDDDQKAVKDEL
FN deposition inh: fibronectin deposition inhibition; AH1F fibroblasts, Alexa488-fibronectin deposition fluorescence, overnight; inhibition, % at 12.6 µM; 0.086% of 350,000 active; AID 743247;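 active = mean inhibition across replicates of 30% or more, regardless of how many single replicates reach that level; inconclusive = mean under 30% yet at least half of replicates reach 30%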;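 also: positive control wells lacked labelled fibronectin entirely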
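Assay system: AH1F fibroblasts assembling fluorescent fibronectin matrix; Amount: 10000 AH1F cells per well; Buffer or medium: DMEM, 2% serum; Probe or stimulus: Alexa488-fibronectin, 24 nM final in well; Doses: single compound dose, delivered by pin transfer; Incubation: 1 h adhesion, overnight exposure; Measured by: fluorescence 485/525 nm; Read-out: fibronectin deposition inhibition.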
Env fusion inh: inhibitors of HIV Env-mediated cell fusion; inhibition, % at 12.3 µM; HeLa-JRFL Env/CEM21 cell fusion, luciferase; 1.1% of 360,000 active;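 active = mean replicate inhibition score of at least 50 and every replicate individually at or above 50; inconclusive = only one of the two criteria met; inactive = mean below 50 and not all replicates reaching 50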;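 also: 0% = plate neutral controls and 100% = maraviroc near 300 nM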
ERp5 inh: inhibitors of human ERp5. Q15084. ERp5 insulin aggregation, absorbance 650 nm, 90 min. 0.05% of 350,000 active. inhibition, % at 9.99 µM;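 active = mean replicate inhibition above about 25%, with every replicate also reaching it, limit read from the data, passing the limit was not always enough; inconclusive = only one of those two criteria met; inactive = neither criterion met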
INS-1E GSIS act: primary screen for activators of insulin secretion dependent on glucose, INS-1E cells, GLuc reporter luminescence; activation, % at 16.6 µM; 0.61% of 370,000 active; INS-1E GLuc reporter insulin secretion, 2-3 h;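 active = lowest replicate activation of at least 40%, so every replicate reaches that level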;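 also: 0% = median of neutral control wells and 100% = median of IBMX positive control wells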
The depositor's hits bear a star; ! = a repeat was not active; [ ] = remark or other dose. In the library only some 1.4% were active in any assay of this set; here they are far more common.

`C[C@@H]1CN([C@H](C)CO)C(=O)c2cccc(NS(=O)(=O)c3cn(C)cn3)c2O[C@H]1CN(C)S(=O)(=O)c1cn(C)cn1` gave Env fusion inh -9[16.7 µM], ERp5 inh -6 and INS-1E GSIS act -2.
Screening Cc1cc(C)c2c(C)nn(-c3ccccc3)c2n1 returned PDI turbidity 0, FN deposition inh 0 and Env fusion inh -38.
Screening C[C@H](CO)N1C[C@H](C)[C@@H](CN(C)S(C)(=O)=O)Oc2ccc(NC(=O)Nc3cccc4ccccc34)cc2C1=O returned ERp5 inh 0 and INS-1E GSIS act 13.
COc1ccc(Cl)cc1CC1(C)C(=O)Nc2ccc(S(=O)(=O)NC3CCCCC3)cc21 (stereo not given) was read as PDI turbidity -3, FN deposition inh 5, Env fusion inh 93*, ERp5 inh -1 and INS-1E GSIS act -11.
`CCCCCc1ccc(OCCC[n+]2ccccc2)c(CCCCC)c1` gave PDI turbidity 25, FN deposition inh -5, Env fusion inh 52, ERp5 inh 8 and INS-1E GSIS act 192*.
Screening CSCCC(NC(=O)c1ccccc1Br)C(=O)NC(C)CCc1ccccc1 (stereo not given) returned PDI turbidity 12, Env fusion inh 64*, ERp5 inh -5 and INS-1E GSIS act -7.
COc1ccc(S(=O)(=O)N(C)C[C@@H]2Oc3ccc(NC(=O)Cc4cn(C)c5ccccc45)cc3CC(=O)N([C@H](C)CO)C[C@@H]2C)cc1 was read as Env fusion inh 76*[16.7 µM], ERp5 inh 4 and INS-1E GSIS act 13.
CC(=O)Nc1ccc2c(c1)C(=O)N(C)[C@H]1CC[C@H](CC(=O)NCC3CC3)O[C@@H]1CO2 was read as FN deposition inh -1, Env fusion inh -16[16.7 µM], ERp5 inh 91* and INS-1E GSIS act 1.
Screening O=C(C[C@H]1C=C[C@@H](NC(=O)C2CCOCC2)[C@@H](CO)O1)NCc1ccccc1Cl returned ERp5 inh 3 and INS-1E GSIS act 7.
For CC(C)(C)NC(=O)C(c1ccncc1)n1c(=O)c(-c2cc3ccccc3[nH]2)nc2ccccc21 (stereo not given) the results were FN deposition inh 0, Env fusion inh 58*, ERp5 inh 2 and INS-1E GSIS act -14.
`COc1ccc2[nH]c(=O)c(CN(Cc3ccco3)C(c3nnnn3Cc3ccccc3)C(C)C)cc2c1` (stereo not given) gave PDI turbidity -4, FN deposition inh 4, Env fusion inh 54*, ERp5 inh 4 and INS-1E GSIS act -21.
`COC(=O)C1=C(C)NC(c2c(O)ccc3ccccc23)C(C(=O)OC)=C1C` (stereo not given) gave PDI turbidity 7, FN deposition inh -3, Env fusion inh -107 and INS-1E GSIS act 53*.
Screening COc1cc2c(cc1OC)-c1cc(Nc3ccc(N(C)C)cc3)nc(=O)n1CC2 returned PDI turbidity -5, FN deposition inh 11, Env fusion inh -1, ERp5 inh 3 and INS-1E GSIS act 79*.
Screening COc1ccc(C[C@@H]2CCn3nncc3COC[C@@H](c3ccccc3)NC2=O)cc1 returned FN deposition inh 7 and INS-1E GSIS act 6.
`Cc1cccc(S(=O)(=O)N2CC[C@@H]3[C@@H](CO)N(C)c4ccc(-c5ccccc5F)cc4[C@@H]32)c1` gave FN deposition inh -6, ERp5 inh -8 and INS-1E GSIS act 9.
Screening COc1ccc(-c2oc3c(c2C(=O)OCCO)C(OCCO)CCC3)cc1 (stereo not given) returned Env fusion inh 11, ERp5 inh 4 and INS-1E GSIS act -7.
O=C(NCCc1ccccc1)c1cc(-c2ccc3c(c2)OCO3)on1 was read as PDI turbidity 9, Env fusion inh 8 and INS-1E GSIS act 44*.
For C[C@H]1CN([C@@H](C)CO)C(=O)Cc2cc(NC(=O)Cc3cn(C)c4ccccc34)ccc2O[C@@H]1CN(C)C(=O)Nc1cccc2ccccc12 the results were FN deposition inh 3, Env fusion inh 5[16.7 µM], ERp5 inh -3 and INS-1E GSIS act -9.
C[C@@H]1CN([C@@H](C)CO)S(=O)(=O)c2ccc(-c3ccccc3)cc2O[C@H]1CN(C)S(C)(=O)=O was read as FN deposition inh 5, Env fusion inh 57*[16.7 µM], ERp5 inh -2 and INS-1E GSIS act -24.
For COc1ccc(CCC(=O)NC2CCC(C)CC2)cc1 (stereo not given) the results were PDI turbidity 9, FN deposition inh -13, Env fusion inh 2, ERp5 inh 0 and INS-1E GSIS act 77*.
`C[C@@H]1CN([C@H](C)CO)C(=O)c2cccc(NC(=O)Nc3ccc(F)cc3)c2O[C@@H]1CN(C)C(=O)Nc1ccc2c(c1)OCO2` gave Env fusion inh 21[16.7 µM], ERp5 inh -2 and INS-1E GSIS act 6.
`O=c1c2c(O)cc(O)cc2oc2c(O)ccc(O[C@H]3O[C@@H](CO)[C@H](O)[C@@H](O)[C@@H]3O)c12` gave PDI turbidity 2, FN deposition inh -2, Env fusion inh 6, ERp5 inh 0 and INS-1E GSIS act -5.
CCCCN(C(C)=O)c1ccc2c(c1)C1CC2CCN1C(=O)OCc1ccccc1 (stereo not given) was read as PDI turbidity 4, FN deposition inh 11, Env fusion inh 63*, ERp5 inh 5 and INS-1E GSIS act -31.
For C[C@H](CO)N1C[C@H](C)[C@H](CN(C)CC2CCCCC2)Oc2c(NS(C)(=O)=O)cccc2C1=O the results were Env fusion inh -27[16.7 µM], ERp5 inh 1 and INS-1E GSIS act -2.
For CS(=O)(=O)c1nc(S(=O)(=O)c2ccc(Cl)cc2)c(N2CCCCC2)s1 the results were PDI turbidity 6, FN deposition inh 13, Env fusion inh -4, ERp5 inh 5 and INS-1E GSIS act 12.
Screening Cc1ccc(-c2cnc3c(Nc4cccc(OC(F)(F)C(F)F)c4)nccn23)cc1 returned PDI turbidity 18, FN deposition inh -1, Env fusion inh 61*, ERp5 inh 0 and INS-1E GSIS act -20.
For CC=Cc1ccc2n(c1=O)C[C@H]1[C@H](CO)[C@@H](C(=O)N(C)C)N(C(=O)CC3CC3)[C@@H]21 (mixture of isomers) the results were ERp5 inh 4 and INS-1E GSIS act 23.
For CN1CCN(CCCNC(=O)C2CC(=O)N(C3CCCCC3)C2)CC1 (stereo not given) the results were PDI turbidity -7.
`Cc1ccc(S(=O)(=O)Nc2ccc3c(c2)C(=O)N([C@H](C)CO)C[C@@H](C)[C@@H](CN(C)Cc2ccc(C(F)(F)F)cc2)OCCCC[C@@H](C)O3)cc1` gave FN deposition inh 0, Env fusion inh 69*[16.7 µM], ERp5 inh 0 and INS-1E GSIS act -2.
C[C@H]1c2cccc(O)c2C(O)=C2C(=O)[C@]3(O)C(O)=C(C(N)=O)C(=O)[C@@H](N(C)C)[C@@H]3[C@@H](O)[C@@H]21 was read as PDI turbidity 11.
For COc1cccc(C(=O)NC2CCCc3c2cnn3-c2ccc(C)c(C)c2)c1OC (stereo not given) the results were PDI turbidity -7, FN deposition inh 11, Env fusion inh 2, ERp5 inh 1 and INS-1E GSIS act -40.
For Cc1ccc(S(=O)(=O)Nc2ccc3c(c2)C(=O)N([C@@H](C)CO)C[C@H](C)[C@H](CN(C)CC2CCCCC2)O3)cc1 the results were Env fusion inh -7[16.7 µM], ERp5 inh 2 and INS-1E GSIS act 0.
